# Laboratory results published in ChEMBL document CHEMBL1145806, “Discovery and structural modification of inhibitors of methionine aminopeptidases from Escherichia coli and Saccharomyces cerevisiae” (J Med Chem, 2003).
# Biological target: T1, Methionine aminopeptidase 1 (Saccharomyces cerevisiae S288c, UniProt Q01662)
# T1 sequence (Q01662 whole entry): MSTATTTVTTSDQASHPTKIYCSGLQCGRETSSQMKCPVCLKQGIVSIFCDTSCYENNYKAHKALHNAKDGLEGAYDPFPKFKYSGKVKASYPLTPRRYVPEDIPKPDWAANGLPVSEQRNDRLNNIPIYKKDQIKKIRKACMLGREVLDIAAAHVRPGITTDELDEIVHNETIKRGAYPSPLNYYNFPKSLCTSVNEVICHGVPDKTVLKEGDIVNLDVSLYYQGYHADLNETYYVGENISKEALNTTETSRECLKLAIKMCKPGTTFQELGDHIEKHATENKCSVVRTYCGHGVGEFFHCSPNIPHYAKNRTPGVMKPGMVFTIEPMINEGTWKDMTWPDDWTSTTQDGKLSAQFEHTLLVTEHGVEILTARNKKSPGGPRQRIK
# Experiment: Inhibitory activity against type I methionine aminopeptidase from Saccharomyces cerevisiae
# Outline: (§1)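 Co(II)-activated enzyme: preincubated 30 min in 25 mM HEPES pH 7.5, 150 mM KCl, 15 mM methionine, 500 μM CoCl2. Chromogenic assay in 50 mM MOPS pH 7.0 with 1 mM DTNB and 100 μM thiopeptolide Met-S-Gly-Phe-OH. Final enzyme was 150 nM for EcMetAP1 and 330 nM for ScMetAP1. Hydrolysis read at 412 nm for 60 s. IC50 from inhibitor dilutions, […].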
row,SMILES,IC50
1,CC(C)=CC(=O)Nc1cccnc1C(=O)Nc1nccs1,770 nM
2,COc1cccc(C(=O)Oc2cccnc2C(=O)Nc2nccs2)c1[N+](=O)[O-],3020 nM
3,COc1ccccc1C(=O)Oc1cccnc1C(=O)Nc1nccs1,550 nM
4,O=C(Nc1cccnc1C(=O)Nc1nccs1)c1ccc(F)cc1,> 100000 nM
5,O=C(Nc1nccs1)c1ncccc1OC(=O)C1CCCCC1,320 nM
6,C=C(C)CC(=O)Nc1cccnc1C(=O)Nc1nccs1,4670 nM
7,O=C(Nc1cccnc1C(=O)Nc1nccs1)c1cccc(F)c1,> 100000 nM
8,CO[C@@H]1[C@H](OC(=O)/C=C/C=C/C=C/C=C/C(=O)O)CC[C@]2(CO2)[C@H]1[C@@]1(C)O[C@@H]1CC=C(C)C [FUMAGILLIN],> 100000 nM
9,CC(C)COC(=O)Nc1cccnc1C(=O)Nc1nccs1,53700 nM

# More lines, now with the values ahead:
row,IC50,SMILES
1,340 nM,CC(C)(C)C(=O)Nc1cccnc1C(=O)Nc1nccs1
2,780 nM,CC(C)(C)C(=O)Oc1cccnc1C(=O)Nc1nccs1
3,15000 nM,CC(=O)Oc1ccccc1C(=O)Oc1cccnc1C(=O)Nc1nccs1
4,890 nM,O=C(Oc1cccnc1C(=O)Nc1nccs1)c1ccccc1I
5,310 nM,CC(C)=CCCC(=O)Nc1cccnc1C(=O)Nc1nccs1
6,820 nM,O=C(Cc1ccccc1)Nc1cccnc1C(=O)Nc1nccs1
7,9900 nM,COc1ccccc1/C=C/C(=O)Oc1cccnc1C(=O)Nc1nccs1
8,> 100000 nM,O=C(Nc1nccs1)c1ncccc1NC(=O)C1CCCCC1
9,350 nM,CCC(=O)Nc1cccnc1C(=O)Nc1nccs1
10,> 100000 nM,O=C(Oc1cccnc1C(=O)Nc1nccs1)c1cccc(F)c1
11,140 nM,CC(C)=CCC(=O)Nc1cccnc1C(=O)Nc1nccs1
12,> 100000 nM,O=C(Oc1cccnc1C(=O)Nc1nccs1)c1ccccc1[N+](=O)[O-]
13,490 nM,CC(C)=CC(=O)Oc1cccnc1C(=O)Nc1nccs1

# Tested on: Escherichia coli
# Experiment: Selectivity of inhibitory activity of Methionine aminopeptidase 1 from Escherichia coli to Methionine aminopeptidase 1 from Saccharomyces cerevisiae
row,SMILES,Ratio
1,CC(C)=CC(=O)Nc1cccnc1C(=O)Nc1nccs1,0.29
2,COc1cccc(C(=O)Oc2cccnc2C(=O)Nc2nccs2)c1[N+](=O)[O-],0.56
3,COc1ccccc1C(=O)Oc1cccnc1C(=O)Nc1nccs1,3.1
4,O=C(Nc1cccnc1C(=O)Nc1nccs1)c1ccc(F)cc1,< 0.0136
5,O=C(Nc1nccs1)c1ncccc1OC(=O)C1CCCCC1,7.5
6,C=C(C)CC(=O)Nc1cccnc1C(=O)Nc1nccs1,0.032
7,O=C(Nc1cccnc1C(=O)Nc1nccs1)c1cccc(F)c1,< 0.0071
8,CC(C)COC(=O)Nc1cccnc1C(=O)Nc1nccs1,0.036

# More lines, now with the values ahead:
row,Ratio,SMILES
1,1.59,CC(C)(C)C(=O)Nc1cccnc1C(=O)Nc1nccs1
2,0.87,CC(C)(C)C(=O)Oc1cccnc1C(=O)Nc1nccs1
3,0.11,CC(=O)Oc1ccccc1C(=O)Oc1cccnc1C(=O)Nc1nccs1
4,1.5,O=C(Oc1cccnc1C(=O)Nc1nccs1)c1ccccc1I
5,2,CC(C)=CCCC(=O)Nc1cccnc1C(=O)Nc1nccs1
6,0.49,O=C(Cc1ccccc1)Nc1cccnc1C(=O)Nc1nccs1
7,0.21,COc1ccccc1/C=C/C(=O)Oc1cccnc1C(=O)Nc1nccs1
8,< 0.0087,O=C(Nc1nccs1)c1ncccc1NC(=O)C1CCCCC1
9,0.74,CCC(=O)Nc1cccnc1C(=O)Nc1nccs1
10,< 0.0095,O=C(Oc1cccnc1C(=O)Nc1nccs1)c1cccc(F)c1
11,1.71,CC(C)=CCC(=O)Nc1cccnc1C(=O)Nc1nccs1
12,< 0.021,O=C(Oc1cccnc1C(=O)Nc1nccs1)c1ccccc1[N+](=O)[O-]
13,5.3,CC(C)=CC(=O)Oc1cccnc1C(=O)Nc1nccs1

# Biological target: T2, Methionine aminopeptidase (Escherichia coli K-12, UniProt P0AE18)
# T2 sequence (P0AE18 whole entry): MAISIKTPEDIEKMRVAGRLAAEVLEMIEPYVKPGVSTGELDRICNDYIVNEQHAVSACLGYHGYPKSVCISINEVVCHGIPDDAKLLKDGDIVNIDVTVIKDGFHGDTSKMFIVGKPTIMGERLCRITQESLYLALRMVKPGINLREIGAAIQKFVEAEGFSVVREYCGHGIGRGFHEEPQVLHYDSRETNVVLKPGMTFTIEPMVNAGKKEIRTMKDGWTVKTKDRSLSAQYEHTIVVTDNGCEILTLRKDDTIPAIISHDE
# Experiment: Inhibitory activity against Methionine aminopeptidase 1 from Escherichia coli
# Outline: as §1
row,SMILES,IC50
1,CC(C)=CC(=O)Nc1cccnc1C(=O)Nc1nccs1,220 nM
2,COc1cccc(C(=O)Oc2cccnc2C(=O)Nc2nccs2)c1[N+](=O)[O-],1700 nM
3,COc1ccccc1C(=O)Oc1cccnc1C(=O)Nc1nccs1,1700 nM
4,O=C(Nc1cccnc1C(=O)Nc1nccs1)c1ccc(F)cc1,1360 nM
5,O=C(Nc1nccs1)c1ncccc1OC(=O)C1CCCCC1,2390 nM
6,C=C(C)CC(=O)Nc1cccnc1C(=O)Nc1nccs1,150 nM
7,O=C(Nc1cccnc1C(=O)Nc1nccs1)c1cccc(F)c1,710 nM
8,CO[C@@H]1[C@H](OC(=O)/C=C/C=C/C=C/C=C/C(=O)O)CC[C@]2(CO2)[C@H]1[C@@]1(C)O[C@@H]1CC=C(C)C [FUMAGILLIN],> 100000 nM
9,CC(C)COC(=O)Nc1cccnc1C(=O)Nc1nccs1,1920 nM

# Continued, values first:
row,IC50,SMILES
1,540 nM,CC(C)(C)C(=O)Nc1cccnc1C(=O)Nc1nccs1
2,680 nM,CC(C)(C)C(=O)Oc1cccnc1C(=O)Nc1nccs1
3,1600 nM,CC(=O)Oc1ccccc1C(=O)Oc1cccnc1C(=O)Nc1nccs1
4,1300 nM,O=C(Oc1cccnc1C(=O)Nc1nccs1)c1ccccc1I
5,610 nM,CC(C)=CCCC(=O)Nc1cccnc1C(=O)Nc1nccs1
6,400 nM,O=C(Cc1ccccc1)Nc1cccnc1C(=O)Nc1nccs1
7,2100 nM,COc1ccccc1/C=C/C(=O)Oc1cccnc1C(=O)Nc1nccs1
8,870 nM,O=C(Nc1nccs1)c1ncccc1NC(=O)C1CCCCC1
9,260 nM,CCC(=O)Nc1cccnc1C(=O)Nc1nccs1
10,950 nM,O=C(Oc1cccnc1C(=O)Nc1nccs1)c1cccc(F)c1
11,240 nM,CC(C)=CCC(=O)Nc1cccnc1C(=O)Nc1nccs1
12,2100 nM,O=C(Oc1cccnc1C(=O)Nc1nccs1)c1ccccc1[N+](=O)[O-]
13,2600 nM,CC(C)=CC(=O)Oc1cccnc1C(=O)Nc1nccs1
